Screens (PubChem)
A selection: hits, their analogues and other compounds. The true share with any hit is near 1.5%.
CXCR6 inh – CXCR6 (human) receptor inhibition; O00574; CHO-K1 PathHunter CXCR6 beta-arrestin, luminescence; inhibition, % at 20 µM; 0.36% of 360,000 active; AID 602244; in the data active = inhibition above about 34%, passing the limit was not always enough;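 also: antagonist mode with CXCL16 agonist at 10 nM final; 0% = 10 nM CXCL16 with DMSO and 100% = unstimulated wells without agonist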
Target sequence (O00574 whole entry, looked up): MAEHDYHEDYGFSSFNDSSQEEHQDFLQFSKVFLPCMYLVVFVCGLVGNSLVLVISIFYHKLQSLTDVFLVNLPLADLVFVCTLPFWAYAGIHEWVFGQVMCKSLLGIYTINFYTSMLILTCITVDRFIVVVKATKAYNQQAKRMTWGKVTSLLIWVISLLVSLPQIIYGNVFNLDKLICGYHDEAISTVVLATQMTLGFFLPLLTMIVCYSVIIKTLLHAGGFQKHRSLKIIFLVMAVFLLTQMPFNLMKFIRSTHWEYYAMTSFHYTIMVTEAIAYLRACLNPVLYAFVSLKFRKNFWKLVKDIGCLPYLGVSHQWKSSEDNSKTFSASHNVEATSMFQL
CCR6 antagonist – antagonists of human CCR6 receptor; P51684; AID 493098; CHO-K1 CCR6 PathHunter beta-arrestin, luminescence, CCL20-stimulated; inhibition, % at 20 µM; 0.49% of 340,000 active;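 active = compounds whose inhibition of the agonist-driven luminescence signal at 20 µM reaches about 50%, limit read from the data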;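 also: cells stimulated with CCL20 at 14 nM final; plate controls were DMSO with CCL20 for no effect and DMSO without agonist for full effect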
Target sequence (P51684 whole entry, looked up): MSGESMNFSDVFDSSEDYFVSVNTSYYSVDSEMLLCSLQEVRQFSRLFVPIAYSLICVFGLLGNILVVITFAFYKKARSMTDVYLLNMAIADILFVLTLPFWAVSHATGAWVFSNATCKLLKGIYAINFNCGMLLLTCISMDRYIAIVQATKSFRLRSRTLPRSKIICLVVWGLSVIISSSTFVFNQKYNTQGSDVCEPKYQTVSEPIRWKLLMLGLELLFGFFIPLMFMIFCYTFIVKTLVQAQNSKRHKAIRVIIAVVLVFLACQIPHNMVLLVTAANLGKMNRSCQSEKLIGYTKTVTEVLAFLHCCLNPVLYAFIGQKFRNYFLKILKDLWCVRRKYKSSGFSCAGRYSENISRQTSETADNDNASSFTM
APJ antagonist – APJ receptor antagonism; AID 2521; inhibition, % at 20 µM; 0.32% of 330,000 active; CHO-K1 APJ beta-arrestin complementation, luminescence; P35414;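 active = inhibition above about 40% at 20 µM, limit read from the data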;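 also: cells challenged with 10 nM apelin-13 agonist together with compound; plate controls were apelin-13 plus DMSO wells for no effect and DMSO wells lacking apelin-13 for full effect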
EBI2 block – antagonists of human EBI2 receptor; P32249; EBI2 beta-arrestin recruitment, luminescence, 7a,25-OHC stimulated; inhibition, % at 5 µM; 0.81% of 360,000 active; in the data active = inhibition above about 38%;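 also: enzyme fragment complementation signal reports receptor beta-arrestin coupling in cells; 0% = agonist plus DMSO wells and 100% = wells without agonist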
APJ ag – agonists of human APJ apelin receptor; P35414; CHO-K1 APJ PathHunter beta-arrestin, luminescence; 0% DMSO wells, 100% apelin; activation, % at 20 µM; 0.11% of 330,000 active; AID 2520;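 active = activation more than six SD over the plate average, tested at 20 µM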;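 also: 0% = DMSO alone and 100% = apelin-13 at 10 nM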
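Incubation: overnight seeding, 90 min compound at 25 °C, 1 h detection; test system: PathHunter CHO-K1 APJ (AGTRL-1) beta-arrestin reporter cells; amount: 1000 cells/well; doses: one dose, 20 µM compound, 1% DMSO; measured by: beta-gal luminescence; measure: agonist-driven arrestin binding to APJ; benchmarks: negative DMSO alone, positive Apelin-13 at 10 nM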
EBI2 conf – confirmation of human EBI2 receptor antagonists; shares compounds with EBI2 block; EBI2 beta-arrestin luminescence, 7a,25-OHC antagonism; inhibition, % at 5 µM; 29% of 2,400 active; AID 651997;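 active = inhibition of at least 50%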
EBI2 agonist – activates EBI2, counter-screen for EBI2 antagonists; shares compounds with EBI2 block; EBI2-expressing cells, agonist mode, luminescence, 60 min; 0% vehicle, 100% 7α,25-dihydroxycholesterol control; activation, % at 5 µM; 2,400 tested, under 10 active;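 active = activation of at least 50%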
bGal counter – beta-galactosidase inhibition counter-screen. shares compounds with EBI2 block. purified beta-galactosidase, luminescent Galacton Star, 15 min. inhibition, % at 5 µM. 1% of 2,400 active. AID 652176;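 active = replicate-average signal at least 3 plate SD below neutral wells, shown as high inhibition, flagging enzyme-inhibiting false positives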;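 also: 0% = DMSO wells with enzyme and 100% = wells lacking enzyme; higher means stronger loss of beta-gal luminescence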
Starred values were filed as active, the others as inactive; / = no result shown.

SMILES | CXCR6 inh | CCR6 antagonist | APJ antagonist | EBI2 block | APJ ag | EBI2 conf | EBI2 agonist | bGal counter
Cc1ccc(C)c(OCCC(=O)N2CCN(S(=O)(=O)c3cc(C)ccc3C)CC2)c1 | 3 | 5 | 11 | 66* | -1 | 44 | 5 | 8
CCN1CCN(C(=O)/C=C/c2ccc(F)cc2)CC1 | 0 | 4 | 2 | 84* | 0 | 71* | 0 | 5
O=C(NCCN1CCN(C(=O)c2ccc(Br)cc2)CC1)c1ccc(Br)cc1 | -8 | -2 | 15 | 44* | 3 | 22 | -1 | -6
O=C(COc1ccccc1)N1CCN(S(=O)(=O)c2ccc(Cl)cc2)CC1 | -6 | 8 | -2 | 49* | 3 | 35 | -1 | -4
COc1cc(OC)cc(C(=O)c2c(C)c(C#N)c3ccccn23)c1 | 7 | 12 | -14 | -10 | -3 | / | / | /
CCOC(=O)Nc1ccc(Oc2ccccc2)cc1 | 2 | -31 | -14 | 23 | -1 | / | / | /
CCOC(=O)c1cnc(Nc2nc3ccccc3o2)nc1CSc1ncccn1 | / | 5 | 38 | / | -6 | / | / | /
CC(C)CCN(C(=O)C1CCCC1)c1c(N)n(Cc2ccccc2)c(=O)[nH]c1=O | 5 | 10 | -1 | -8 | -1 | / | / | /
Cc1ccc(/C=C/C(=O)c2c(C)nc3ccccn23)cc1 | 1 | -27 | 9 | 21 | 1 | / | / | /
COc1cccc(OCCNC(=O)c2cc([N+](=O)[O-])cc([N+](=O)[O-])c2)c1 | -6 | -7 | -15 | -4 | 3 | / | / | /
CCn1c(SCC(=O)NNC(=O)c2ccc(OC)cc2)nnc1-c1cccnc1 | 7 | 16 | 2 | 59* | -3 | 15 | 1 | 2
Cc1cccc(C)c1NC(=O)C(=O)NCCOc1ccc(Cl)cc1 | -2 | -10 | 8 | 51* | -3 | 25 | 1 | 4
COC(C(=O)N/N=C(\C)c1ccc(C(C)(C)C)cc1)c1ccccc1 (stereo not drawn) | 5 | 17 | -14 | 65* | -5 | 24 | -1 | -10
C=C1C(=O)OC2CC1C(O)CC(C)=CCCC(C)=CC(O)CC2C (stereo not drawn) | 7 | 12 | / | 0 | / | / | / | /
CCCCn1c2ccc(F)cc2c2nnc(SCCN3CCOCC3)nc21 | 5 | 1 | 4 | 63* | -2 | 31 | 0 | 9
O=C(NCc1ccc(Cl)cc1)N1CCN(S(=O)(=O)c2ccccc2)CC1 | -5 | 14 | 7 | 45* | -1 | 25 | 0 | 9
CC(C)c1ccc(OCC(=O)Nc2ccc(S(=O)(=O)Nc3ccccn3)cc2)cc1 | -7 | 6 | 11 | -1 | -1 | / | / | /
CC(C)(C)c1ccc(C(=O)NCc2ccccc2)cc1 | -12 | 7 | 4 | 34 | 8 | / | / | /
C[C@H]1NS(=O)(=O)c2ccc(Br)cc2O[C@H]1c1ccccc1 | 3 | 22 | / | -3 | / | / | / | /
CC(=O)c1ccc(OCC(=O)N2CCN(S(=O)(=O)c3ccc(Br)s3)CC2)cc1 | -2 | 6 | -10 | 69* | -6 | 39 | 0 | 12
O=C(Nc1ccc(Oc2ccccc2)nc1)C1CCCCN1Cc1cccc(OCCO)c1 (stereo not drawn) | -11 | 15 | -49 | 63* | -1 | 58* | 1 | 1
Cc1onc(-c2ccccc2Cl)c1C(=O)Nc1ccc(Br)cc1 | 6 | 9 | -3 | 3 | 0 | / | / | /
CN1CCN(c2ccc(CNC(=O)C3Cc4c(-c5ccc(Cl)cc5)ccnc4O3)cc2)CC1 (stereo not drawn) | 6 | / | / | 3 | / | / | / | /
CCOC(=O)N1CCN(C(=O)COc2ccccc2Cl)CC1 | -10 | -5 | 33 | 8 | -15 | / | / | /
Cc1ccc(CNC(=O)C2=CCN(S(=O)(=O)c3ccc(C)cc3)CC2)cc1 | -2 | / | 7 | 66* | 2 | 29 | 2 | 5
SMILES | CXCR6 inh | CCR6 antagonist | APJ antagonist | EBI2 block | APJ ag | EBI2 conf | EBI2 agonist | bGal counter
COc1ccc2nc(C)cc(SCC(=O)NNC(=O)COc3ccccc3)c2c1 | -1 | 1 | 1 | 48* | -1 | 20 | -1 | -6
c1ccc(COc2cccc(-c3cc4nc(NCCc5ccncc5)ccn4n3)c2)cc1 | -6 | / | / | 47* | / | 31 | -1 | -12
CCC(OC(=O)CC1Sc2ccccc2NC1=O)C(=O)NCC1CCCO1 (stereo not drawn) | 4 | 10 | 9 | -2 | -3 | / | / | /
CN(C)c1ccc(C(=O)N2CCC2(C)C(=O)O)cc1 (stereo not drawn) | -2 | / | / | -6 | / | / | / | /
COC(=O)c1cc(C(=O)NCC2CCCCC2)cc([N+](=O)[O-])c1 | -24 | 12 | 1 | -7 | 0 | / | / | /
O=c1oc(-c2cccc(Cl)c2)nc2c1cnn2-c1ccccc1 | 17 | 9 | 13 | 20 | -3 | / | / | /
COc1cc(/C=C/C(=O)c2ccc(NS(=O)(=O)c3ccc(C)cc3)cc2)cc(OC)c1O | 4 | 27 | / | 27 | / | / | / | /
Cc1sc2nc(C3CC3)nc(N3CCN(C(=O)c4ccc(Cl)cc4)CC3)c2c1C | 17 | 6 | 4 | 76* | 0 | 44 | 1 | 8
O=C(CSc1ccc(Br)cc1)Nc1ccccc1Oc1ccccc1 | -10 | 5 | 0 | 54* | -1 | 21 | 0 | -14
O=C(COC(=O)/C=C/c1ccc([N+](=O)[O-])cc1)NCC1CCCCC1 | -9 | 12 | 1 | 2 | -1 | / | / | /
CCN(CC)S(=O)(=O)c1ccc2oc(C(=O)NC3CCCc4ccccc43)c(C)c2c1 (stereo not drawn) | 8 | 18 | 5 | 43* | -5 | 10 | -2 | -12
